Experimental findings from ChEMBL document CHEMBL3868589, “Purification, Conformational Analysis, and Properties of a Family of Tigerinin Peptides from Skin Secretions of the Crowned Bullfrog Hoplobatrachus occipitalis” (J Nat Prod, 2016) are described below.

Calls of active or inactive are those of the source. The rule behind the calls is not given here. Where a SMILES comes first, the peptide text is derived from it.

Data set [1] has as its system BRIN-BD11. The data set is described as follows: Inhibition of Katp in rat BRIN-BD11 cells assessed as minimum concentration required to produce increase in rate of insulin release over the basal rate after 20 mins in presence of 5.6 mM glucose by radioimmunoassay. It counts as cell-based. A digest of the protocol:
(§1)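 BRIN-BD11 clonal β-cells attached overnight at 37 °C, then 20 min at 37 °C in KRB buffer with 5.6 mM glucose, peptides up to 1 μM. Insulin in supernatant by radioimmunoassay, expressed per 10^6 cells per 20 min. Parallel controls: 10 mM alanine, 1 μM GLP-1, 30 mM KCl.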

Data set [2] is described as follows: Induction of GLP1 release in mouse GLUTag cells at 10 nM after 2 hrs by ELISA relative to basal level.
The species entered for the next data set is Rattus norvegicus. The data set is described as follows: Cytotoxicity in rat BRIN-BD11 cells assessed as effect on plasma membrane integrity through LDH release up to 1 uM after 20 mins in presence of glucose by nonradioactive CytoTox96 assay. The class given is toxicity, cell-based. As to conditions: brin-bd11, 20 min. A digest of the protocol:
(§2)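 BRIN-BD11 and GLUTag cells exposed to peptides (1 nM to 1 μM; n = 3) for 20 min at 37 °C in KRB buffer with 5.6 mM glucose. Membrane integrity judged by LDH in supernatant, measured with CytoTox96 nonradioactive kit.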

The species named for data set [3] is Mus musculus. The data set is described as follows: Toxicity in NIH Swiss mouse erythrocytes assessed as hemolytic activity up to 500 uM incubated for 60 mins. As to conditions: erythrocyte, 1 h. A digest of the protocol: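 Washed erythrocytes (2 × 10^7 cells) from male NIH Swiss mice incubated 60 min at 37 °C with peptides at 31−500 μM. LC50 taken as mean concentration giving 50% hemolysis across three independent incubations.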

The subject of data set [4] is BRIN-BD11. Nature of the data set: Inhibition of Katp in rat BRIN-BD11 cells assessed as insulin release at 1 uM after 20 mins in presence of 5.6 mM glucose by radioimmunoassay relative to basal level. It counts as cell-based. Also noted: scale not given: the % may be the effect or the level left. A digest of the protocol:
as §1

For data set [5], the species on record is Mus musculus. Nature of the data set: Cytotoxicity in mouse GLUTag cells assessed as effect on plasma membrane integrity through LDH release up to 1 uM after 20 mins in presence of glucose by nonradioactive CytoTox96 assay. It counts as toxicity, cell-based. A digest of the protocol:
as §2
(LDH leaks from cells whose membrane has failed.)

Data set [6] is described as follows: Induction of GLP1 release in mouse GLUTag cells assessed as minimum concentration required to produce increase in rate of GPL1 release over the basal rate after 2 hrs in presence of 2 mM glucose by ELISA. Background: ELISA stands for enzyme-linked immunosorbent assay.
Data set [7] is filed under the species Mus musculus. Nature of the data set: Antiinflammatory activity in C57BL/6 mouse unstimulated peritoneal cells assessed as reduction of IFN-gamma at 1 ug/ml after 24 hrs by ELISA. It counts as functional. A digest of the protocol:
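Peritoneal cells lavaged with 5 mL cold PBS from unstimulated adult C57BL/6 mice (mixed macrophages, B-, T-, NK cells), resuspended in RPMI 1640 + 10% FBS, 2 × 10^5 cells/well. Peptides at 1, 5 and 10 μg/mL for 24 h at 37 °C; three independent incubations, 6 mice per group. IFN-γ in cell-free supernatant by ELISA in triplicate, compared with medium only.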

The nature of data set [8]: Induction of GLP1 release in mouse GLUTag cells at 1 uM after 2 hrs in presence of 2 mM glucose by ELISA relative to basal level.
Data set [9] relates to BRIN-BD11. Nature of the data set: Inhibition of Katp in rat BRIN-BD11 cells assessed as increase in rate of insulin release after 20 mins in presence of 5.6 mM glucose by radioimmunoassay relative to basal level. It counts as cell-based. A digest of the protocol:
as §1

The subject of data set [10] is BRIN-BD11. The data set is described as follows: Inhibition of Katp in rat BRIN-BD11 cells assessed as increase in insulin release after 20 mins by radioimmunoassay. The class given is cell-based.
Data set [11] deals with BRIN-BD11. Nature of the data set: Inhibition of Katp in rat BRIN-BD11 cells assessed as minimum concentration required to produce 83% increase in rate of insulin release over the basal rate after 20 mins in presence of 5.6 mM glucose by radioimmunoassay. It counts as cell-based. A digest of the protocol:
as §1

The nature of data set [12]: Induction of increase in glucose-induced insulin secretion in rat BRIN-BD11 cells assessed as insulin release per million cells at 10 mM after 20 mins by radioimmunoassay (reference value: 1 +/- 0.03 ng). It counts as functional. A digest of the protocol:
as §1

Data set [13] can be described thus: Induction of increase in glucose-induced insulin secretion in rat BRIN-BD11 cells assessed as insulin release per million cells at 30 mM after 20 mins by radioimmunoassay (reference value: 1 +/- 0.03 ng). The class given is functional. A digest of the protocol: as §1

Take `CC[C@H](C)[C@H](NC(=O)[C@H](CS)NC(=O)[C@@H](NC(=O)[C@@H](N)CCCNC(=N)N)[C@@H](C)O)C(=O)N1CCC[C@H]1C(=O)N[C@H](C(=O)N1CCC[C@H]1C(=O)N1CCC[C@H]1C(=O)N[C@H](C(=O)N[C@@H](CS)C(=O)N[C@@H](Cc1ccccc1)C(=O)O)C(C)C)[C@@H](C)CC` (H-RTCIPIPPVCF-OH): the Activity in the data set on BRIN-BD11 [1] was 1 ×10⁻⁶ M; in data set [2], 289.3%; in the data set filed under Rattus norvegicus, “Non-Toxic”; in the data set filed under Mus musculus [3] it was “Non-Toxic”; with BRIN-BD11 [4], 163%; in the data set filed under Mus musculus [5], “Non-Toxic”. In addition, in data set [6], the Activity came to 1 ×10⁻⁸ M. The result in the data set listed under Mus musculus [7] was Active.

Consider `CC[C@H](C)[C@H](NC(=O)[C@@H](N)CCCNC(=N)N)C(=O)N[C@@H](CS)C(=O)N[C@H](C(=O)N[C@@H](C)C(=O)N[C@H](C(=O)N1CCC[C@H]1C(=O)N[C@@H](CC(C)C)C(=O)N1CCC[C@H]1C(=O)N[C@@H](CCSC)C(=O)N[C@@H](CS)C(=O)N[C@@H](CC(C)C)C(=O)O)[C@@H](C)CC)[C@@H](C)O` (H-RICTAIPLPMCL-OH), for which the Activity in the data set with BRIN-BD11 [1] is 1 ×10⁻⁷ M; in data set [8] it was 217.5%; in the data set filed under Rattus norvegicus, “Non-Toxic”; in the data set listed under Mus musculus [3] it was “Non-Toxic”; in the data set on BRIN-BD11 [4], 233%; in the data set listed under Mus musculus [5] it was “Non-Toxic”. Further, the Activity in [6] was determined as 1 ×10⁻⁶ M.

In the case of `CC[C@H](C)[C@H](NC(=O)[C@H](C)NC(=O)[C@H](CO)NC(=O)[C@H](CS)NC(=O)[C@@H](NC(=O)[C@@H](N)CCCNC(=N)N)C(C)C)C(=O)N1CCC[C@H]1C(=O)N[C@@H](CC(C)C)C(=O)N1CCC[C@H]1C(=O)N[C@@H](Cc1c[nH]c2ccccc12)C(=O)N[C@@H](CS)C(=O)N[C@@H](Cc1cnc[nH]1)C(=O)O` (H-RVCSAIPLPWCH-OH), the inhibition entry in the data set on BRIN-BD11 [9] and in the data set on BRIN-BD11 [10] was “Dose-dependent effect” throughout.

As to `CC[C@H](C)[C@H](NC(=O)[C@@H](N)CCCNC(=N)N)C(=O)N[C@@H](CS)C(=O)N[C@H](C(=O)N1CCC[C@H]1C(=O)N[C@H](C(=O)N1CCC[C@H]1C(=O)N[C@@H](Cc1ccccc1)C(=O)N1CCC[C@H]1C(=O)N[C@@H](CCSC)C(=O)N[C@@H](CS)C(=O)N[C@@H](Cc1ccc(O)cc1)C(=O)O)[C@@H](C)CC)[C@@H](C)O` (H-RICTPIPFPMCY-OH), the Activity in data set [8] is 159%; in the data set with BRIN-BD11 [11], 1 ×10⁻⁹ M; in the data set filed under Rattus norvegicus it was “Non-Toxic”; in the data set listed under Mus musculus [3], “Non-Toxic”; with BRIN-BD11 [4], 395%; in the data set listed under Mus musculus [5], “Non-Toxic”.

Take `C[C@H](N)C(=O)O` [ALANINE]: the Activity in data set [12] came out at 3.05 ng.

`CC[C@H](C)[C@H](NC(=O)[C@H](CS)NC(=O)[C@@H](NC(=O)[C@@H](N)CCCNC(=N)N)[C@@H](C)O)C(=O)N1CCC[C@H]1C(=O)N[C@H](C(=O)N1CCC[C@H]1C(=O)N[C@@H](CC(C)C)C(=O)N[C@H](C(=O)N[C@@H](CCSC)C(=O)N[C@@H](CS)C(=O)O)C(C)C)[C@@H](C)CC` (H-RTCIPIPLVMC-OH): the Activity with BRIN-BD11 [1] is 1 ×10⁻⁷ M; in [8] it was 193%; in the data set listed under Rattus norvegicus it was “Non-Toxic”; in the data set listed under Mus musculus [3] it was “Non-Toxic”; in the data set on BRIN-BD11 [4] it was 201%; in the data set filed under Mus musculus [5], “Non-Toxic”. In data set [6], the Activity was found to be 1 ×10⁻⁷ M. In addition, the outcome in the data set filed under Mus musculus [7] was Active.

For the compound `[Cl-].[K+]` [POTASSIUM CHLORIDE], the Activity in data set [13] worked out at 4.05 ng.
